Converted amounts (≈) assume the structure as drawn.
Columns and labels:
SF-268 = assay: Cytotoxicity against human SF268 cells assessed as cell growth after 2 days by sulforhodamine B assay; assay type: functional; details: SF-268, 48 h
In short: (§1)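 NCI cell lines were run by the Monks method: cells were plated with compounds from DMSO stocks and incubated 2 days at 37 °C in 5% CO2, in duplicate. Cells were fixed with cold TCA, stained with 0.4% SRB, and the bound dye was solubilized in 10 mM tris-base and read at 515 nm. The zero-day control was subtracted, and GI50 was taken from the curves.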

Aspergillus flavus = assay: Antifungal activity against Aspergillus flavus ATCC 9170; assay type: functional
In short: (§2)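 Broth microdilution per CLSI M38-A2 in RPMI-1640 with MOPS at pH 7.0. Inoculum 1-5 × 10^3 CFU/mL, with twofold compound dilutions spanning 250-0.24 µg/ml (final DMSO <1%). Plates incubated at 35 °C, moist and dark, and read when the control fungus had grown. MIC is total growth inhibition. MFC comes from subculturing clear wells in duplicate onto SDA.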

Saccharomyces cerevisiae = assay: Antifungal activity against Saccharomyces cerevisiae ATCC 9763; assay type: functional
In short: (§3)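 CLSI M27-A3 broth microdilution in RPMI-1640 buffered to pH 7.0 with MOPS. Inoculum 1-5 × 10^3 CFU/mL. Compound twofold dilutions from 250 to 0.24 µg/ml, final DMSO <1%. Incubated at 35 °C in a moist, dark chamber and read at 48 h. MIC is the lowest concentration giving total growth inhibition. For MFC, 5 µL from clear wells was plated in duplicate on SDA; MFC is the lowest concentration with no growth.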

[1] = test system: Trichophyton mentagrophytes; assay: Antifungal activity against Trichophyton mentagrophytes ATCC 9972; assay type: functional
In short: (§4)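 Dermatophytes tested by CLSI M38-A2 microdilution in MOPS-buffered RPMI-1640 at pH 7.0. Inoculum 1-5 × 10^3 CFU/mL; compounds 250 to 0.24 µg/ml in twofold steps, final DMSO <1%. Incubated at 28 °C in a moist, dark chamber and read according to control growth. MIC is the lowest concentration with complete inhibition. MFC is the lowest concentration with no growth after duplicate subculture on SDA.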

Aspergillus fumigatus = assay: Antifungal activity against Aspergillus fumigatus ATCC 26934; assay type: functional; in short: as §2
[2] = Cytotoxicity against human erythrocytes assessed as hemolysis by spectrometric analysis; assay type: cell-based, Erythrocyte
In short: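 Human heparinized red blood cells were washed in PBS at pH 7.0 and suspended at 4% in sterile 5% glucose. Compounds from DMSO stocks were diluted in 5% glucose to final concentrations of 250 to 0.24 µg/ml and incubated with the cells at 37 °C. Released hemoglobin was read at 540 nm. HC50 is the concentration giving 50% lysis relative to the drug-free value.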

Aspergillus niger = assay: Antifungal activity against Aspergillus niger ATCC 9029; assay type: functional; in short: as §2
Candida tropicalis = assay: Antifungal activity against Candida tropicalis C 131 2000; assay type: functional; in short: as §3
Trichophyton rubrum = assay: Antifungal activity against Trichophyton rubrum C 113 2000; assay type: functional; in short: as §4
MCF7 = assay: Cytotoxicity against human MCF7 cells assessed as cell growth after 2 days by sulforhodamine B assay; assay type: functional; details: MCF7, 48 h; in short: as §1
NCI-H460 = assay: Cytotoxicity against human H460 cells assessed as cell growth after 2 days by sulforhodamine B assay; assay type: functional; details: NCI-H460, 48 h; in short: as §1
Cryptococcus neoformans = assay: Antifungal activity against Cryptococcus neoformans ATCC 32264; assay type: functional; in short: as §3
Nannizzia gypsea = assay: Antifungal activity against Microsporum gypseum C 115 2000; assay type: functional; in short: as §4
Candida albicans = assay: Antifungal activity against Candida albicans ATCC 10213; assay type: functional; in short: as §3

SMILES | MIC (Aspergillus flavus) [µg/mL] | MIC (Saccharomyces cerevisiae) [µg/mL] | MIC [1] [µg/mL] | MIC (Aspergillus fumigatus) [µg/mL] | MIC (Aspergillus niger) [µg/mL] | MIC (Candida tropicalis) [µg/mL] | MIC (Trichophyton rubrum) [µg/mL] | MIC (Cryptococcus neoformans) [µg/mL] | GI50 (SF-268) [µg/mL] | MFC (Aspergillus flavus) [µg/mL] | MFC (Saccharomyces cerevisiae) [µg/mL] | MFC [1] [µg/mL] | MFC (Aspergillus fumigatus) [µg/mL] | HC50 [2] [µg/mL] | MFC (Aspergillus niger) [µg/mL] | MFC (Candida tropicalis) [µg/mL] | MFC (Trichophyton rubrum) [µg/mL] | GI50 (MCF7) [µg/mL] | GI50 (NCI-H460) [µg/mL] | MFC (Cryptococcus neoformans) [µg/mL] | other results
COc1ccc(N2C(=O)C=CC2=O)cc1OC | 62.5 (≈ 268 µM) | 7.81 (≈ 33.5 µM) | 3.9 (≈ 16.7 µM) | 62.5 (≈ 268 µM) | 62.5 (≈ 268 µM) | 15.6 (≈ 67 µM) | 3.9 (≈ 16.7 µM) | 7.81 (≈ 33.5 µM) | > 10 | 125 (≈ 536 µM) | 15.6 (≈ 67 µM) | 7.81 (≈ 33.5 µM) | 125 (≈ 536 µM) | > 250 | 125 (≈ 536 µM) | 15.6 (≈ 67 µM) | 7.81 (≈ 33.5 µM) | > 10 | > 10 | 15.6 (≈ 67 µM) | MFC (Nannizzia gypsea): 7.81 µg/mL (≈ 33.5 µM); MIC (Nannizzia gypsea): 3.9 µg/mL (≈ 16.7 µM); MFC (Candida albicans): 62.5 µg/mL (≈ 268 µM); MIC (Candida albicans): 31.2 µg/mL (≈ 134 µM)
COc1ccc(N2C(=O)C=CC2=O)c(OC)c1 | 62.5 (≈ 268 µM) | 7.81 (≈ 33.5 µM) | 3.9 (≈ 16.7 µM) | 31.2 (≈ 134 µM) | 15.6 (≈ 67 µM) | 15.6 (≈ 67 µM) | 3.9 (≈ 16.7 µM) | 7.81 (≈ 33.5 µM) | > 10 | 125 (≈ 536 µM) | 7.81 (≈ 33.5 µM) | 3.9 (≈ 16.7 µM) | 62.5 (≈ 268 µM) | > 250 | 62.5 (≈ 268 µM) | 15.6 (≈ 67 µM) | 7.81 (≈ 33.5 µM) | > 10 | > 10 | 7.81 (≈ 33.5 µM) | MFC (Nannizzia gypsea): 7.81 µg/mL (≈ 33.5 µM); MIC (Nannizzia gypsea): 3.9 µg/mL (≈ 16.7 µM); MFC (Candida albicans): 15.6 µg/mL (≈ 67 µM); MIC (Candida albicans): 15.6 µg/mL (≈ 67 µM)
O=C1C=CC(=O)N1c1ccc2c(c1)OCO2 | 62.5 (≈ 288 µM) | 7.81 (≈ 36 µM) | 1.95 (≈ 8.98 µM) | 62.5 (≈ 288 µM) | 62.5 (≈ 288 µM) | 31.2 (≈ 144 µM) | 1.95 (≈ 8.98 µM) | 7.81 (≈ 36 µM) | > 10 | 125 (≈ 576 µM) | 15.6 (≈ 72 µM) | 3.9 (≈ 18 µM) | 125 (≈ 576 µM) | > 250 | 125 (≈ 576 µM) | 62.5 (≈ 288 µM) | 3.9 (≈ 18 µM) | > 10 | > 10 | 15.6 (≈ 72 µM) | MFC (Nannizzia gypsea): 1.95 µg/mL (≈ 8.98 µM); MIC (Nannizzia gypsea): 1.95 µg/mL (≈ 8.98 µM); MFC (Candida albicans): 62.5 µg/mL (≈ 288 µM); MIC (Candida albicans): 31.2 µg/mL (≈ 144 µM)

Now from value to molecule, other results behind:

MIC (Aspergillus flavus) [µg/mL] | MIC (Saccharomyces cerevisiae) [µg/mL] | MIC [1] [µg/mL] | MIC (Aspergillus fumigatus) [µg/mL] | MIC (Aspergillus niger) [µg/mL] | MIC (Candida tropicalis) [µg/mL] | MIC (Trichophyton rubrum) [µg/mL] | MIC (Cryptococcus neoformans) [µg/mL] | SMILES | GI50 (SF-268) [µg/mL] | MFC (Aspergillus flavus) [µg/mL] | MFC (Saccharomyces cerevisiae) [µg/mL] | MFC [1] [µg/mL] | MFC (Aspergillus fumigatus) [µg/mL] | HC50 [2] [µg/mL] | MFC (Aspergillus niger) [µg/mL] | MFC (Candida tropicalis) [µg/mL] | MFC (Trichophyton rubrum) [µg/mL] | GI50 (MCF7) [µg/mL] | GI50 (NCI-H460) [µg/mL] | MFC (Cryptococcus neoformans) [µg/mL] | other results
31.2 (≈ 136 µM) | 15.6 (≈ 68.2 µM) | 15.6 (≈ 68.2 µM) | 15.6 (≈ 68.2 µM) | 31.2 (≈ 136 µM) | 125 (≈ 545 µM) | 1.95 (≈ 8.5 µM) | 15.6 (≈ 68.2 µM) | CC1=CC(=O)N(CCCc2ccccc2)C1=O | > 10 | 31.2 (≈ 136 µM) | 62.5 (≈ 273 µM) | 31.2 (≈ 136 µM) | 31.2 (≈ 136 µM) | > 250 | 31.2 (≈ 136 µM) | 125 (≈ 545 µM) | 3.9 (≈ 17 µM) | > 10 | > 10 | 31.2 (≈ 136 µM) | MFC (Nannizzia gypsea): 7.81 µg/mL (≈ 34.1 µM); MIC (Nannizzia gypsea): 3.9 µg/mL (≈ 17 µM); MFC (Candida albicans): 125 µg/mL (≈ 545 µM); MIC (Candida albicans): 62.5 µg/mL (≈ 273 µM)
62.5 (≈ 257 µM) | 31.2 (≈ 128 µM) | 31.2 (≈ 128 µM) | 31.2 (≈ 128 µM) | 62.5 (≈ 257 µM) | 62.5 (≈ 257 µM) | 3.9 (≈ 16 µM) | 31.2 (≈ 128 µM) | CC1=CC(=O)N(CCCCc2ccccc2)C1=O | > 10 | 125 (≈ 514 µM) | 62.5 (≈ 257 µM) | 31.2 (≈ 128 µM) | 62.5 (≈ 257 µM) | > 250 | 125 (≈ 514 µM) | 125 (≈ 514 µM) | 15.6 (≈ 64.2 µM) | > 10 | > 10 | 62.5 (≈ 257 µM) | MFC (Nannizzia gypsea): 15.6 µg/mL (≈ 64.2 µM); MIC (Nannizzia gypsea): 3.9 µg/mL (≈ 16 µM); MFC (Candida albicans): 125 µg/mL (≈ 514 µM); MIC (Candida albicans): 62.5 µg/mL (≈ 257 µM)
